Our source for the Activity and Tmax values is ChEMBL document CHEMBL4261600 (Eur J Med Chem, 2018).

Each structure is given as a SMILES string. Active and inactive are the calls of the source.

For data set [1], the species on record is Homo sapiens. Kind of data set: Induction of apoptosis in human MEC1 cells assessed as decrease in XIAP level up to 3 uM after 2 hrs by immunoblotting analysis. Type of data set: functional, cell-based. Background: Immunoblotting shows a protein as a band on a membrane.
Data set [2] in a line: Tmax in Sprague-Dawley rat at 3 mg/kg, iv by LC-MS/MS analysis. Type of data set: ADME, organism-based. Conditions: in vivo.
Data set [3] has as its target Tyrosine-protein kinase Blk (Homo sapiens) (UniProt P51451). Kind of data set: Binding affinity to wild-type human partial length BLK (G211 to L503 residues) expressed in bacterial expression system assessed as remaining unbound target protein level at 1000 nM by Kinomescan method relative to control. Put shortly:
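Profiled in a KINOMEscan binding panel with the inhibitor at a single concentration of 1 μM. Binding to each kinase was read out as percent of control, relative to a DMSO control. Strong binders were defined as those with a percent control value below 1.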

For data set [4], the target named is Cyclin-dependent kinase 2 (Homo sapiens) (UniProt P24941). Kind of data set: Binding affinity to wild-type human full length CDK2 (M1 to L298 residues) expressed in bacterial expression system assessed as remaining unbound target protein level at 1000 nM by Kinomescan method relative to control. Put shortly:
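Single-point competition binding screen across a panel of 468 kinases and mutants, with the inhibitor at 1 μM. Binding is read out as percent of a DMSO control, and targets below 1 percent control were classed as strong binders.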

The target of data set [5] is Cyclin-dependent kinase-like 2 (Homo sapiens) (UniProt Q92772). As to the kind of experiment: Binding affinity to wild-type human partial length CDKL2 (M1 to D327 residues) expressed in bacterial expression system assessed as remaining unbound target protein level at 1000 nM by Kinomescan method relative to control. In short, it runs like this: (§1)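 KINOMEscan competition binding profile across a panel of 468 kinases and mutants, with the inhibitor tested at a single concentration of 1 μM. Binding is reported as percent of control, meaning signal relative to a DMSO control.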

The target in data set [6] is Casein kinase I isoform gamma-1 (Homo sapiens) (UniProt Q9HCP0). As to the kind of experiment: Binding affinity to wild-type human partial length CSNK1G1 (T15 to S353 residues) expressed in bacterial expression system assessed as remaining unbound target protein level at 1000 nM by Kinomescan method relative to control. Put shortly:
as §1

Data set [7] concerns the target Epidermal growth factor receptor (Homo sapiens) (UniProt P00533). Kind of data set: Binding affinity to human partial length EGFR L747-T751del/Sins mutant expressed in bacterial expression system assessed as remaining unbound target protein level at 1000 nM by Kinomescan method relative to control. Put shortly:
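KINOMEscan competition-binding profiling across the panel of 468 kinases and mutants, with inhibitor tested at 1 μM. Binding is expressed as percent of control, with DMSO as the reference control.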

The target in data set [8] is Eukaryotic translation initiation factor 2-alpha kinase 1 (Homo sapiens) (UniProt Q9BQI3). As to the kind of experiment: Binding affinity to wild-type human partial length EIF2AK1 (Q147 to E603 residues) expressed in mammalian expression system assessed as remaining unbound target protein level at 1000 nM by Kinomescan method relative to control.
Data set [9] addresses Mitogen-activated protein kinase 15 (Homo sapiens) (UniProt Q8TD08). Kind of data set: Binding affinity to wild-type human partial length ERK8 (M1 to P437 residues) expressed in bacterial expression system assessed as remaining unbound target protein level at 1000 nM by Kinomescan method relative to control. In short, it runs like this:
(§2)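 KINOMEscan binding panel of 468 kinases/mutants. Inhibitor was tested at a single concentration of 1 μM. Binding is reported as percent of control, defined relative to a DMSO control.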

Data set [10] has as its target Hormonally up-regulated neu tumor-associated kinase (Homo sapiens) (UniProt P57058). Kind of data set: Binding affinity to wild-type human partial length HUNK (A31 to K354 residues) expressed in bacterial expression system assessed as remaining unbound target protein level at 1000 nM by Kinomescan method relative to control. In short, it runs like this:
as §2

Data set [11] deals with Mitogen-activated protein kinase kinase kinase 15 (Homo sapiens) (UniProt Q6ZN16). As to the kind of experiment: Binding affinity to wild-type human partial length MAP3K15 (T625 to L932 residues) expressed in mammalian expression system assessed as remaining unbound target protein level at 1000 nM by Kinomescan method relative to control.
Data set [12] deals with Mitogen-activated protein kinase kinase kinase kinase 4 (Homo sapiens) (UniProt O95819). Kind of data set: Binding affinity to wild-type human partial length MAP4K4 (M1 to R310 residues) expressed in bacterial expression system assessed as remaining unbound target protein level at 1000 nM by Kinomescan method relative to control. Put shortly:
as §2

The target of data set [13] is Microtubule-associated serine/threonine-protein kinase 1 (Homo sapiens) (UniProt Q9Y2H9). As to the kind of experiment: Binding affinity to wild-type human partial length MAST1 (S346 to V730 residues) expressed in mammalian expression system assessed as remaining unbound target protein level at 1000 nM by Kinomescan method relative to control.
The target of data set [14] is Myosin light chain kinase (Homo sapiens) (UniProt Q32MK0). Kind of data set: Binding affinity to wild-type human partial length MLCK (D488 to K800 residues) expressed in bacterial expression system assessed as remaining unbound target protein level at 1000 nM by Kinomescan method relative to control.
The target of data set [15] is Protein kinase C epsilon type (Homo sapiens) (UniProt Q02156). Kind of data set: Binding affinity to wild-type human partial length PRKCE (A378 to P737 residues) expressed in mammalian expression system assessed as remaining unbound target protein level at 1000 nM by Kinomescan method relative to control.
Data set [16] deals with Serine/threonine-protein kinase D2 (Homo sapiens) (UniProt Q9BZL6). As to the kind of experiment: Binding affinity to wild-type human partial length PRKD2 (A519 to E838 residues) expressed in bacterial expression system assessed as remaining unbound target protein level at 1000 nM by Kinomescan method relative to control.
Data set [17] has as its target Proto-oncogene tyrosine-protein kinase Src (Homo sapiens) (UniProt P12931). Kind of data set: Binding affinity to wild-type human partial length SRC (L240 to L536 residues) expressed in bacterial expression system assessed as remaining unbound target protein level at 1000 nM by Kinomescan method relative to control.
The target in data set [18] is Serine/threonine-protein kinase 36 (Homo sapiens) (UniProt Q9NRP7). Kind of data set: Binding affinity to wild-type human partial length STK36 (M1 to T271 residues) expressed in bacterial expression system assessed as remaining unbound target protein level at 1000 nM by Kinomescan method relative to control.
Data set [19] has as its target STE20/SPS1-related proline-alanine-rich protein kinase (Homo sapiens) (UniProt Q9UEW8). As to the kind of experiment: Binding affinity to wild-type human partial length STK39 (P43 to I357 residues) expressed in mammalian expression system assessed as remaining unbound target protein level at 1000 nM by Kinomescan method relative to control.
Data set [20] addresses Testis-specific serine/threonine-protein kinase 1 (Homo sapiens) (UniProt Q9BXA7). As to the kind of experiment: Binding affinity to wild-type human full length TSSK1B (M1 to Q367 residues) expressed in bacterial expression system assessed as remaining unbound target protein level at 1000 nM by Kinomescan method relative to control. In short, it runs like this: as §1
Data set [21] deals with Serine/threonine-protein kinase WNK2 (Homo sapiens) (UniProt Q9Y3S1). Kind of data set: Binding affinity to wild-type human partial length WNK2 (V47 to D482 residues) expressed in mammalian expression system assessed as remaining unbound target protein level at 1000 nM by Kinomescan method relative to control.

Testis-specific serine/threonine-protein kinase 1 (Homo sapiens), sequence (Q9BXA7 whole entry, the tested form may be a part): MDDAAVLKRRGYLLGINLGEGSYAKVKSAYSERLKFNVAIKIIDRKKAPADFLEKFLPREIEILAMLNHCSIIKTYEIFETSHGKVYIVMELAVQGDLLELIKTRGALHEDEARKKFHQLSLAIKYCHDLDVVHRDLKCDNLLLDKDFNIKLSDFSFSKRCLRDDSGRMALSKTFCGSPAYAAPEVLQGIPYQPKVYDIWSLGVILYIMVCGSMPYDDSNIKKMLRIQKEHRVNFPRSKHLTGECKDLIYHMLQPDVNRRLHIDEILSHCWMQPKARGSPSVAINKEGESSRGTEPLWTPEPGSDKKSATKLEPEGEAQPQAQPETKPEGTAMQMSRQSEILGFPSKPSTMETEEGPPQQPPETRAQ
Mitogen-activated protein kinase 15 (Homo sapiens), sequence (Q8TD08 whole entry, the tested form may be a part): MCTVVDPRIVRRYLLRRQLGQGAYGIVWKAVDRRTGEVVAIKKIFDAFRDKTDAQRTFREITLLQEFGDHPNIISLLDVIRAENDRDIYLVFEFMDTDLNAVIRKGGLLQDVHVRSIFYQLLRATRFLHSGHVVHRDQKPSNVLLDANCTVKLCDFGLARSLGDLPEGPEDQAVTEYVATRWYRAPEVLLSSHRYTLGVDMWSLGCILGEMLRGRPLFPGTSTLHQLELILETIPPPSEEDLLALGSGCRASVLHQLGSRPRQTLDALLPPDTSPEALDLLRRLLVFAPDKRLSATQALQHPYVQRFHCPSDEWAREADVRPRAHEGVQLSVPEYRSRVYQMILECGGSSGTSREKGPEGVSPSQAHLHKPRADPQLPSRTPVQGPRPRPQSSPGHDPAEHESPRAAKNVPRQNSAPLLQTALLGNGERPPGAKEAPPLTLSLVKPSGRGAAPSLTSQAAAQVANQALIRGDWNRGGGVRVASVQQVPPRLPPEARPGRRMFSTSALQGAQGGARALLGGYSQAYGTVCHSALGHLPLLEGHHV
Cyclin-dependent kinase-like 2 (Homo sapiens), sequence (Q92772 whole entry, the tested form may be a part): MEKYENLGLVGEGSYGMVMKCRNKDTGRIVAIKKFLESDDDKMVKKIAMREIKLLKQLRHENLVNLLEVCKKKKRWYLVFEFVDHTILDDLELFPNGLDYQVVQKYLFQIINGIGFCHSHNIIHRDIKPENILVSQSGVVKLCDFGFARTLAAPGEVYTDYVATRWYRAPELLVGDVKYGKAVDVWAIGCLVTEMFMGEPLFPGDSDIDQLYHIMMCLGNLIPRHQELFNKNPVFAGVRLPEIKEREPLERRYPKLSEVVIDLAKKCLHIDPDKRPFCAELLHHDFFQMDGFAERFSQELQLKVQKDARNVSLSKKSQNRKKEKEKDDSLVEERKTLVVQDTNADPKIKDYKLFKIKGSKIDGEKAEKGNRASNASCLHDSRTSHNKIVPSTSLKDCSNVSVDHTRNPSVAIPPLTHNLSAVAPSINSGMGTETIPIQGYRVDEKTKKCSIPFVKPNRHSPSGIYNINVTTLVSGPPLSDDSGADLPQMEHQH
Eukaryotic translation initiation factor 2-alpha kinase 1 (Homo sapiens), sequence (Q9BQI3 whole entry, the tested form may be a part): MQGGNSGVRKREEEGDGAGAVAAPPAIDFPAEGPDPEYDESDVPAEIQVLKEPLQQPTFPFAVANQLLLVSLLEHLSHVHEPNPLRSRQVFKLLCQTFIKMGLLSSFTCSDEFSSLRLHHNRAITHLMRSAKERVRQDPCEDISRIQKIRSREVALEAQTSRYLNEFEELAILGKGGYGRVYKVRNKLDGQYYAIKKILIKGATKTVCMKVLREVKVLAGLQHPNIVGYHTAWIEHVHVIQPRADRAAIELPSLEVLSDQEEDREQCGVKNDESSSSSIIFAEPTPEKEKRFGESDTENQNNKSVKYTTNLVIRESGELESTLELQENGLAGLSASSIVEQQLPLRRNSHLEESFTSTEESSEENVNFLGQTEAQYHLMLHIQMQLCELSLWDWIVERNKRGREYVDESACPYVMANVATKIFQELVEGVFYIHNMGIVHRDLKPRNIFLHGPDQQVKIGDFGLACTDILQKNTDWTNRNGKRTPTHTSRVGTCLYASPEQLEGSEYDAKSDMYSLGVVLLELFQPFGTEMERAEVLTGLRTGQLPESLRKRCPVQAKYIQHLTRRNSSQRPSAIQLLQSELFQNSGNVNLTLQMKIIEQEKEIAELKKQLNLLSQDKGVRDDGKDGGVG
Mitogen-activated protein kinase kinase kinase kinase 4 (Homo sapiens), sequence (O95819 2-1239 limits assumed): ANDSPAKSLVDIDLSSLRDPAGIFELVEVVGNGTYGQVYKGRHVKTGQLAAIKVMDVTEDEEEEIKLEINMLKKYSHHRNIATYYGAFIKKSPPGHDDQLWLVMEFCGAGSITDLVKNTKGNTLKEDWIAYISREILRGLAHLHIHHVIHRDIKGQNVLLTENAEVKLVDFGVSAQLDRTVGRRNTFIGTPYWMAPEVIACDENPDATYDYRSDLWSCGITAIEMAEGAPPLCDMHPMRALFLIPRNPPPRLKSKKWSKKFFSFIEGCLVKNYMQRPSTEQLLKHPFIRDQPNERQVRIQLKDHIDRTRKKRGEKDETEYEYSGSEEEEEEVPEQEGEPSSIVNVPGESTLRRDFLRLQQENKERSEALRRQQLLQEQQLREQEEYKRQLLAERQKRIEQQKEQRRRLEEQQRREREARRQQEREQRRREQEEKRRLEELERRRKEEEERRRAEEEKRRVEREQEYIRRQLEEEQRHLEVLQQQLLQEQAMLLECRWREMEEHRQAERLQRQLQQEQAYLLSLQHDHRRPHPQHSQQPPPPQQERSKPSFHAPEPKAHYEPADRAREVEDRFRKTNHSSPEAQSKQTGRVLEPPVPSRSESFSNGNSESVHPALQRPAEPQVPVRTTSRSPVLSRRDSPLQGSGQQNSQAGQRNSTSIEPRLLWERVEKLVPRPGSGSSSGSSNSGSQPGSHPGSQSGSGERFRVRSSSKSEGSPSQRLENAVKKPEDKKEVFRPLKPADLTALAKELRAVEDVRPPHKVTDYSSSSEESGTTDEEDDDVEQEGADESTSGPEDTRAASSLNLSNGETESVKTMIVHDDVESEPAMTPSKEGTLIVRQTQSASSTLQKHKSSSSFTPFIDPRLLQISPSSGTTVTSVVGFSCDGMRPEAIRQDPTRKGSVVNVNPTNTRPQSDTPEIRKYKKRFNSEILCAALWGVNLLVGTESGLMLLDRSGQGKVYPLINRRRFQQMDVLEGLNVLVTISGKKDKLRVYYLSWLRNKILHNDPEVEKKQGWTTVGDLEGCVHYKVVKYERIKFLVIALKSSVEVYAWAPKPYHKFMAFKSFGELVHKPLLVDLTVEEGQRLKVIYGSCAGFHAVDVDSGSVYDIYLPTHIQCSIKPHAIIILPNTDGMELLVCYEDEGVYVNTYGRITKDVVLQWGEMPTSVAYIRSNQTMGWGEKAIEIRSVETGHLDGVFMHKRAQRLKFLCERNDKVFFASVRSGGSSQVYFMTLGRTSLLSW
Microtubule-associated serine/threonine-protein kinase 1 (Homo sapiens), sequence (Q9Y2H9 whole entry, looked up, the tested form may be a part): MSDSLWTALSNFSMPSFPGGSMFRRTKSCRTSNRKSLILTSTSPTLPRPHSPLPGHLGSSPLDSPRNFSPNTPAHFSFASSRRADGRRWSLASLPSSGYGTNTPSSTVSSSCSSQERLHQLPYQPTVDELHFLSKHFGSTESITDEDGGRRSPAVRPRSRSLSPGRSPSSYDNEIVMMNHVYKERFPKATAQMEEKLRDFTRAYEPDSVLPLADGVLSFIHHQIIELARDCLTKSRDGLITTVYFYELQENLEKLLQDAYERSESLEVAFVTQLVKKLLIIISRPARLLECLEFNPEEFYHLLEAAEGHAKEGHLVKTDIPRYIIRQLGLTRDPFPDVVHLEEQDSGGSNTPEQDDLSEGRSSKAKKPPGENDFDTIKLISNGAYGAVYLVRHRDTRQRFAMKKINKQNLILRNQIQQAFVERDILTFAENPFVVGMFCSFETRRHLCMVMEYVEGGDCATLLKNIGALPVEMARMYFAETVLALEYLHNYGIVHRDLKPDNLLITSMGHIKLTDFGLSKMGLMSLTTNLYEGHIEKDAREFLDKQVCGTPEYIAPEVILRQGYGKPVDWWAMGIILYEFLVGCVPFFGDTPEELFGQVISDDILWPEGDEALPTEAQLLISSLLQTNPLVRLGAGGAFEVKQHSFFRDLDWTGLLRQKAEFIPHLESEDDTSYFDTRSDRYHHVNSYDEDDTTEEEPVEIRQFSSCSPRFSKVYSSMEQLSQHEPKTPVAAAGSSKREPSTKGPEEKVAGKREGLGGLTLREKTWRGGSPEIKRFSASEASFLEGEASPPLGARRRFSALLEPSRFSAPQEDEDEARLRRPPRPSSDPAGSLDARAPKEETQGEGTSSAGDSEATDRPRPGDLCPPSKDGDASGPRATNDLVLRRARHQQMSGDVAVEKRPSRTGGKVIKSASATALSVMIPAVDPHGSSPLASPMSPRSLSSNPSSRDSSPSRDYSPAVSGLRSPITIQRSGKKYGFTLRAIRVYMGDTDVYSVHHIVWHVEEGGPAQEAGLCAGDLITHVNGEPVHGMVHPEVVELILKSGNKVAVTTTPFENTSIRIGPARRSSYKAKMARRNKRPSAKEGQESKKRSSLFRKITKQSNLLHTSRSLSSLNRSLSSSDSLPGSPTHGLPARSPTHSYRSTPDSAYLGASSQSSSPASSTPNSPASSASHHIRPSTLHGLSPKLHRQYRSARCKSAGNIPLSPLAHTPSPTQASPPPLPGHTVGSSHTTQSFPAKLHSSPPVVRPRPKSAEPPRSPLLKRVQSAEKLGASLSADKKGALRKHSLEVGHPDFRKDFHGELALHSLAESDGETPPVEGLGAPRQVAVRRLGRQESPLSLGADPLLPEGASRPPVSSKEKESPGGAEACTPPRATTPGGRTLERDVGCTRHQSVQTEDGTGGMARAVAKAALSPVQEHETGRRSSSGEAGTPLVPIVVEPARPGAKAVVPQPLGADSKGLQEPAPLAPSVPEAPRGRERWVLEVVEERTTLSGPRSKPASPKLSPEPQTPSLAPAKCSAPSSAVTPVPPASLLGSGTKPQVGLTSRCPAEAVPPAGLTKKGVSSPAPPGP

As for `COCCN[C@H]1CC[C@H](Nc2cc(-c3csc(NCC4(C#N)CCOCC4)n3)c(Cl)cn2)CC1`, in [1], the result was inactive. Further, the Tmax (in general, the time from dosing to the highest level) in [2] is 1.2 min. The Activity in data set [3] was 97%; in data set [4], 100%; in [5] it was 63%; in [6] it was 93%; in data set [7] it was 90%; in [8] it was 97%. Moreover, the Activity in data set [9] came out at 86%; in data set [10] it was 81%; in data set [11], 84%; in [12], 91%; in [13], 88%; in data set [14], 100%. Also, the Activity in data set [15] came out at 93%; in data set [16], 70%; in data set [17], 89%; in data set [18], 83%; in [19] it was 57%; in data set [20], 93%. Further, the Activity in data set [21] is 92%.
